Consider 8 compounds from ChEMBL document CHEMBL1156669, “Aldehyde dehydrogenase inhibitors: alpha,beta-acetylenic N-substituted aminothiolesters are reversible growth inhibitors of normal epithelial but irreversible apoptogens for cancer epithelial cells from human prostate in culture” (Eur J Med Chem, 2008).

SMILES strings stand for the structures. pIC50, pKi: −log10 of the molar value.

One test has as its system DU-145. As to the kind of experiment: Growth inhibition of human DU145 cells administered after 3 days. The settings on record: DU-145, 72 h. Type of test: functional, cell-based. In outline: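 DU145 in RPMI 1640 with 10% FCS; 1 × 10⁵ cells per well in 24-well plates, compound added 4 h after seeding. After 3 days the adherent sheet was washed twice with PBS and harvested in 0.14 M NaOH, and protein content measured. IC50 is the mean of three experiments.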

A short description of test [1]: Growth inhibition of HPEN cells administered after 3 days. The settings on record: Homo sapiens, 72 h. The test is classed as cell-based. In outline:
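HPENC in PrEGM with supplement and 10% FCS; 1 × 10⁵ cells per well in 24-well plates, compound added 4 h after seeding once adhered. After 3 days, growth read as protein content. IC50 is the mean of three experiments.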

Another test relates to BaF3. As to the kind of experiment: Induction of apoptosis in mouse BAF3 cells overexpressing bcl2. The test is classed as functional, cell-based.
Test [2] concerns the target Aldehyde dehydrogenase 1 (Saccharomyces cerevisiae). As to the kind of experiment: Inhibition of ALDH1.

`CSC(=O)C#CC(C)(C)N1Cc2ccccc2C1` gave a pIC50 in the test on DU-145 of 5.21. In the test on DU-145, `CSC(=O)C#CC(C)(C)N(C)CCc1ccccc1` gave a pIC50 of 5.22. Consider `CSC(=O)C#CC(C)(C)[N+](C)(C)C`, for which the pIC50 is below 3.22 with DU-145 and 3.23 in test [1]. In the test with BaF3, `CSC(=O)C#CC(C)(C)N` had a negative logarithm of the IC50 (pIC50) of 5.40. For the same compound, in test [2], the negative-log Ki (pKi) is 3.55. For `CCCN(CCC)C(C)(C)C#CC(=O)SC`, the pIC50 in the test with DU-145 is 4.90. For `CSC(=O)C#CC(C)(C)N(C)c1ccccc1`, the negative logarithm of the IC50 (pIC50) in the test with DU-145 was 4.90. Turning to `CSC(=O)C#CC(C)(C)N(C)Cc1ccccc1`, the results for the pIC50 (in the test on DU-145; in test [1]) were 5.85 and 5.72, respectively. The compound `CSC(=O)C#CC(C)(C)N1CCCCC1` gave a pIC50 with DU-145 of 4.66.
